Measurements pooled from the literature.
Lines come from different studies, so protocols differ.
Target: Dual specificity tyrosine-phosphorylation-regulated kinase 3 (DYRK3, Homo sapiens, UniProt O43781)
Read-out: enzyme activity
Action: inhibitor
Sequence (O43781 1-588, as in one of the studies): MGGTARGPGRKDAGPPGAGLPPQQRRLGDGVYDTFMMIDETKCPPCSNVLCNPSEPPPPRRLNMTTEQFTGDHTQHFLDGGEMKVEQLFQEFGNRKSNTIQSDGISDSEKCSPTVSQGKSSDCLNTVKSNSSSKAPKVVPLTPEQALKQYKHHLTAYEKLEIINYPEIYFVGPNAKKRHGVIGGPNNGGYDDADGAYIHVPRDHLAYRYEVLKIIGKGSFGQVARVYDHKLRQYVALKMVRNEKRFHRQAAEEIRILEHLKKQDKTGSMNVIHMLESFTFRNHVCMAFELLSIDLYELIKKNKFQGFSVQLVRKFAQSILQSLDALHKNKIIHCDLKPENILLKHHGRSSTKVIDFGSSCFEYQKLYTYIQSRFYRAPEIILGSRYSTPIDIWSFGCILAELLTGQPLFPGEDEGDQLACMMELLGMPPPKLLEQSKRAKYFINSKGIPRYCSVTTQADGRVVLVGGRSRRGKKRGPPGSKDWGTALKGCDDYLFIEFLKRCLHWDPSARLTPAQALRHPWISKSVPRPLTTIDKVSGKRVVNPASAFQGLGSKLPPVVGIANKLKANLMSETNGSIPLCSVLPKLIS

| Compound | technique | concentration | remaining activity |
| --- | --- | --- | --- |
| O=C(O)c1ccc2c(c1)nc(Nc1ccc(F)c(Cl)c1)c1ccncc12 | radiometric | 1 µM | 1% |
| Cn1c(=O)n(-c2ccc(C(C)(C)C#N)cc2)c2c3cc(-c4cnc5ccccc5c4)ccc3ncc21 | – | 10 µM | 56% |
| CC(C)(O)[C@H]1CC[C@H](Nc2ccc3ncc(-c4cccc(C(F)(F)F)c4)n3n2)CC1 | – | 1 µM | 63.6% |
| O=C(O)c1ccc2c(c1)nc(Nc1ccccc1)c1ncncc12 | radiometric | 1 µM | 22% |
| CC(C)(C)C(=O)c1sc(NC2CCCCC2)nc1N | – | 10 µM | 96% |
| CC(C)(C)c1nc(-c2cccc(NS(=O)(=O)c3c(F)cccc3F)c2F)c(-c2ccnc(N)n2)s1 | radiometric | 1 µM | 91% |
| COc1cc(Nc2cnc(C#N)c(O[C@H](C)CN(C)C)n2)ncc1-c1cnn(C)c1 | radiometric | 10 µM | 79% |
| N#Cc1cccc(Nc2nc3cc(C(=O)O)ccc3c3cncnc23)c1 | radiometric | 1 µM | 15% |
| FC(F)c1nc2ccccc2n1-c1nc(N2CCOCC2)nc(N2CCOCC2)n1 | – | 10 µM | 87% |
| CC(C)(C)c1nc2c(s1)c1nc(N)ncc1c1ccc(NS(=O)(=O)c3c(F)cccc3F)c(F)c12 | radiometric | 1 µM | 83% |
| O=C(O)c1ccc2c(c1)nc(Nc1ccc3ccccc3c1)c1ncncc12 | radiometric | 1 µM | 0% |
| COc1cc(Cl)c(C(=O)N[C@@H](CN[C@H]2CC[C@@H](N)CC2)Cc2ccc(C#N)cc2)cc1-c1ccc(CN[C@H](C)c2ccc(C)cc2)o1 | – | 1 µM | 99% |
| O=C(Nc1cnn(-c2csc(C(=O)NC3COC3)c2)c1)Nc1c(F)cccc1Cl | – | 5 µM | 99.2% |
| O=C(O)c1ccc2c(c1)nc(Nc1ccccc1Cl)c1ncncc12 | radiometric | 1 µM | 66% |
| Nc1nc(NC2CCCCC2)sc1C(=O)c1ccccc1 | – | 10 µM | 57% |
| Cc1sc(C(=O)NC2COC2)cc1-n1cc(NC(=O)Nc2c(F)cccc2Cl)cn1 | – | 10 µM | 101% |
